Calls of active or inactive are those of the source. The calls are words filed in the database; no cut-off is given here.
Legend:
Cytochrome P450 2D6 = Cytochrome P450 2D6 (Homo sapiens, UniProt P10635); assay: Inhibition of human CYP2D6; type: ADME
Hepatocyte = assay: Increase in CYP3A4 protein level in human primary hepatocytes at 10 uM by Western blot analysis relative to rifampicin; type: ADME, cell-based
Outline: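 Human primary cultured hepatocytes exposed to 10 µM compound; CYP3A4 protein measured by Western blot relative to rifampicin at 10 µM.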

[1] = Half life in squirrel monkey at 10 mg/kg, po or 1 mg/kg, iv; type: ADME, organism-based; settings: saimiri, in vivo
[2] = Clearance in squirrel monkey at 10 mg/kg, po or 1 mg/kg, iv; type: ADME, organism-based; settings: saimiri, in vivo
CYP3A = CYP3A (Homo sapiens, UniProt P08684+P20815+P24462+Q9HB55); assay: Inhibition of human CYP3A; type: ADME
Cytochrome P450 1A2 = biological target: T1, Cytochrome P450 1A2 (Homo sapiens, UniProt P05177); assay: Inhibition of human CYP1A2; type: ADME
T1 sequence (P05177 whole entry): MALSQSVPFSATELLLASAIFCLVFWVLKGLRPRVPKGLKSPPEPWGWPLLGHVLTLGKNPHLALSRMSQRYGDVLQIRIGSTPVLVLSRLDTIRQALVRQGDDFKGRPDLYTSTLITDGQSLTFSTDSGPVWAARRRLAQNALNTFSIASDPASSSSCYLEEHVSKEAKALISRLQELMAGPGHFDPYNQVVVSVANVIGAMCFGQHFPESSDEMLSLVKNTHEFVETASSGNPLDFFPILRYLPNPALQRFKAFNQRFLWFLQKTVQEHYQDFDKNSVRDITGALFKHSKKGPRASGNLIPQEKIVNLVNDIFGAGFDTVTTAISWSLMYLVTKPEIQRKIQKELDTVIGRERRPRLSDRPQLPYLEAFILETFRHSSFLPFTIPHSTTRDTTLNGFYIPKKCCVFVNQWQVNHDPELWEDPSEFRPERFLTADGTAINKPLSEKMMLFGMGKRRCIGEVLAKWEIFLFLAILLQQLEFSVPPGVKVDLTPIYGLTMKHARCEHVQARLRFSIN

[3] = Drug excretion in bile cannulated male rat assessed as excretion of parent compound in bile at 3 mg/kg, iv using [3H]-labeled compound measured after 8 hrs; type: ADME, organism-based; set-up: dose 3 mg/kg, route intravenous; settings: in vivo
Outline: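 Permanently bile-cannulated male rats dosed iv with tritiated compound (3 mg/kg, 100 μCi/kg); bile collected 0–8 h and parent expressed as % of total radioactivity.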

[4] = Clearance in rhesus monkey at 10 mg/kg, po or 1 mg/kg, iv; type: ADME, organism-based, Macaca mulatta; settings: in vivo
[5] = Metabolic stability in female rat hepatocytes assessed as compound metabolism level; type: ADME, cell-based, Hepatocyte; settings: read-out: Activity
Brain [6] = assay: Drug level in brain of Lister rat during conditional taste aversion test; type: ADME, tissue-based; settings: in vivo, read-out: Drug uptake
Outline: (§1)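 Male hooded Lister rats in the conditioned taste aversion test given oral compound in 0.5% methocel. Plasma and whole brain levels were measured on the tested animals 90 min post-dosing.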

[7] = Metabolic stability in human hepatocytes assessed as compound metabolism level; type: ADME, cell-based, Hepatocyte; settings: read-out: Activity
Cytochrome P450 2C9 [8] = biological target: T2, Cytochrome P450 2C9 (Homo sapiens, UniProt P11712); assay: Inhibition of human CYP2C9; type: ADME
Rattus norvegicus [9] = species: Rattus norvegicus; assay: Cognitive enhancing effect in Lister rat assessed as change in escape latency pretreated 90 mins before sample phase by water maze delayed matching to position test; type: functional; settings: read-out: MED
Outline: (§2)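 Rats in a water maze with the platform moved daily, four 60 s trials per day over five days. Oral dosing in 0.5% methocel, 90 or 30 min before the sample trial. Savings score = escape latency difference between trials 1 and 2 over a 4 h delay. n = 10; Newman–Keuls test.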

[10] = Metabolic stability in rhesus monkey hepatocytes assessed as compound metabolism level; type: ADME, cell-based, Macaca mulatta, Hepatocyte; settings: read-out: Activity
[11] = Inhibition of PDE4 activity in rat whole blood assessed as inhibition of LPS-induced TNF-alpha release; type: tissue-based
[12] = Oral bioavailability in rat at 10 mg/kg; type: ADME, organism-based; settings: in vivo
[13] = Inhibition of PDE4 activity in squirrel monkey whole blood assessed as inhibition of LPS-induced TNF-alpha release; type: tissue-based; settings: Saimiri
[14] = Oral bioavailability in dog at 3 mg/kg; type: ADME, organism-based, Canis lupus familiaris; settings: in vivo
[15] = Clearance in rat at 10 mg/kg, po or 3 mg/kg, iv; type: ADME, organism-based; settings: in vivo
[16] = Oral bioavailability in squirrel monkey at 10 mg/kg; type: ADME, organism-based; settings: saimiri, in vivo
[17] = Half life in dog at 3 mg/kg, po or 1 mg/kg, iv; type: ADME, organism-based, Canis lupus familiaris; settings: in vivo
[18] = Metabolic stability in male rat hepatocytes assessed as compound metabolism level; type: ADME, cell-based, Hepatocyte; settings: read-out: Activity
Plasma [19] = assay: Drug level in plasma of Lister rat during conditional taste aversion test; type: ADME, cell-free; outline: as §1
[20] = Metabolic stability in dog hepatocytes assessed as compound metabolism level; type: ADME, cell-based, Canis lupus familiaris, Hepatocyte; settings: read-out: Activity
Rattus norvegicus [21] = species: Rattus norvegicus; assay: Ratio MED for cognitive enhancing effect in lister rat during water maze delayed matching to position test to MED for adverse effect in lister rat during conditional taste aversion test; type: functional
Outline: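 Therapeutic window as water maze MED over CTA MED. Water maze: rats dosed orally daily in 0.5% methocel before sample trial, 0.01–3.0 mg/kg, n = 10; four 60 s trials/day, 4 h inter-trial delay, savings score. CTA: water-deprived male hooded Lister rats, 20 min 0.1% saccharin on two conditioning days, oral dose immediately after; LiCl 30.0 mg/kg ip control; test-day intake.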

[22] = Clearance in dog at 3 mg/kg, po or 1 mg/kg, iv; type: ADME, organism-based, Canis lupus familiaris; settings: in vivo
[23] = Half life in rhesus monkey at 10 mg/kg, po or 1 mg/kg, iv; type: ADME, organism-based, Macaca mulatta; settings: in vivo
Plasma [24] = assay: Drug level in plasma of Lister rat during water maze delayed matching to position test
Rattus norvegicus [25] = species: Rattus norvegicus; assay: Induction of adverse effect in Lister rat assessed as induction of malaise by conditional taste aversion test; type: organism-based; settings: in vivo
Outline: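 Singly housed male hooded Lister rats, water-deprived 22.5 h/day. On two conditioning days they had 20 min access to 0.1% saccharin, then received oral compound in 0.5% methocel, vehicle, or LiCl 30 mg/kg ip. Consumption on test day was compared with baseline (n = 6–8; Dunnett's test).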

Phosphodiesterase 4 = Phosphodiesterase 4 (Homo sapiens, UniProt P27815+Q08499+Q07343+Q08493); assay: Inhibition of PDE4 activity in human whole blood assessed as inhibition of LPS-induced TNF-alpha release
[26] = Half life in rat at 10 mg/kg, po or 3 mg/kg, iv; type: ADME, organism-based; settings: in vivo
[27] = Oral bioavailability in rhesus monkey at 10 mg/kg; type: ADME, organism-based, Macaca mulatta; settings: in vivo
[28] = biological target: 3',5'-cyclic-AMP phosphodiesterase 4A (Homo sapiens, UniProt P27815); assay: Inhibition of PDE4A; settings: pooled result: one value given for 3 cell lines, strains, targets or settings
Outline: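 Catalytic domains of PDE4A, B and D expressed as GST constructs in SF9 cells (baculovirus). IC50s are averages of at least two experiments.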

Brain [29] = assay: Drug level in brain of Lister rat during water maze delayed matching to position test; settings: in vivo, read-out: Drug uptake
[30] = Inhibition of PDE4 activity in rhesus monkey whole blood assessed as inhibition of LPS-induced TNF-alpha release; type: tissue-based; settings: Macaca mulatta
Rattus norvegicus [31] = species: Rattus norvegicus; assay: Cognitive enhancing effect in Lister rat assessed as change in escape latency pretreated 30 mins before sample phase by water maze delayed matching to position test; type: functional; settings: read-out: MED; outline: as §2
Rattus norvegicus [32] = assay: Cognitive enhancing effect in Lister rat assessed as recognition of novel object at 0.1 mg/kg, po pretreated 90 mins before sample phase by novel object recognition test; type: functional, organism-based; set-up: dose 0.1 mg/kg
Outline: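 Novel object recognition in rats. Oral dosing in 0.5% methocel 90 min before the sample trial, which ended at 25 s of exploration or 3 min. Choice trial followed with a familiar and a novel object. d2 score = (novel − familiar)/total exploration. n = 21–24; Newman–Keuls test.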

[33] = Ratio IC50 for PDE4 activity in human whole blood to IC50 for PDE4; type: tissue-based
Outline: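 Ratio of two IC50s. The numerator is from human whole blood stimulated with LPS, read as inhibition of TNF-α release. The denominator (PDE4QT) is the mean of the IC50s on the PDE4A, B and D catalytic domains. These were expressed as GST constructs in Sf9 cells by baculovirus. Each IC50 is the average of at least two experiments.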

Cytochrome P450 2C9 [34] = biological target: T2, Cytochrome P450 2C9; assay: Competitive inhibition of CYP2C9; type: ADME
Rattus norvegicus [35] = species: Rattus norvegicus; assay: Cognitive enhancing effect in Lister rat assessed as change in escape latency pretreated before sample phase by water maze delayed matching to position test; type: functional; settings: read-out: MED; outline: as §2

3',5'-cyclic-AMP phosphodiesterase 4A, sequence (P27815 whole entry, the tested form may be a part): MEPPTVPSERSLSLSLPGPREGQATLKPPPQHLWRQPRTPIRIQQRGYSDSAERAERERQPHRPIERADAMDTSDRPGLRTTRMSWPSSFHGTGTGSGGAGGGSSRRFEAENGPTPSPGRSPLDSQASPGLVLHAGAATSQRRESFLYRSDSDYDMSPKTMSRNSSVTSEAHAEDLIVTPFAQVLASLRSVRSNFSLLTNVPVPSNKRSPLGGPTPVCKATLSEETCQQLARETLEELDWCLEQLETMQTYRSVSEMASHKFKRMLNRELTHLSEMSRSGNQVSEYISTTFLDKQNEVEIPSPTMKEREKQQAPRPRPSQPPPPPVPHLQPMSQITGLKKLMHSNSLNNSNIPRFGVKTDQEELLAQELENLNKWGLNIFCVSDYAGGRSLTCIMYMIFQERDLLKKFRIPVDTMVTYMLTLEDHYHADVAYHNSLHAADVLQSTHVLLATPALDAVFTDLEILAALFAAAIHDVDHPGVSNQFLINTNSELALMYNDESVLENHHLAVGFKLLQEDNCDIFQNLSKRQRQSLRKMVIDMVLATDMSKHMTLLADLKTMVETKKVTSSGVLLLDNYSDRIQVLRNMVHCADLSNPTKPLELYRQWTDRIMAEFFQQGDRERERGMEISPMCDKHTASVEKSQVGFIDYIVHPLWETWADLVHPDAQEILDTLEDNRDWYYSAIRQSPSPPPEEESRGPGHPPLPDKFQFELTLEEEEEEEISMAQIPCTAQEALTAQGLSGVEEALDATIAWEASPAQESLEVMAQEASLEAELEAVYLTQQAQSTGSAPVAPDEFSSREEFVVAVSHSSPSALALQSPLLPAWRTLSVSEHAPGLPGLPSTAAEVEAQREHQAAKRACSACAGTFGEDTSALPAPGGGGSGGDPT
T2 sequence (P11712 whole entry): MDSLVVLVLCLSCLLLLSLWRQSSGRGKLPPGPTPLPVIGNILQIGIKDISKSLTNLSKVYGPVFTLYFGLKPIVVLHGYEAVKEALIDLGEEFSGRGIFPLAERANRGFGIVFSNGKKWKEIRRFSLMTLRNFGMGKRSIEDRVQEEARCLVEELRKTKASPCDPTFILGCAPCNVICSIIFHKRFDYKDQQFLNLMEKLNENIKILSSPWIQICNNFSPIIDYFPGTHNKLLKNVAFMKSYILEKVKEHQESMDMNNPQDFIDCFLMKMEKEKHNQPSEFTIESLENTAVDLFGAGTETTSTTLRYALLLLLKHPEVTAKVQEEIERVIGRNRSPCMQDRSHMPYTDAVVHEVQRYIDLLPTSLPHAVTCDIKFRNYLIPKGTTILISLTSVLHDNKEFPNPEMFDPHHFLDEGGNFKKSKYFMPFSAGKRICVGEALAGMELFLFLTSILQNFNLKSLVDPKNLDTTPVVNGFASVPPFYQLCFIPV
Cytochrome P450 2D6, sequence (P10635 whole entry): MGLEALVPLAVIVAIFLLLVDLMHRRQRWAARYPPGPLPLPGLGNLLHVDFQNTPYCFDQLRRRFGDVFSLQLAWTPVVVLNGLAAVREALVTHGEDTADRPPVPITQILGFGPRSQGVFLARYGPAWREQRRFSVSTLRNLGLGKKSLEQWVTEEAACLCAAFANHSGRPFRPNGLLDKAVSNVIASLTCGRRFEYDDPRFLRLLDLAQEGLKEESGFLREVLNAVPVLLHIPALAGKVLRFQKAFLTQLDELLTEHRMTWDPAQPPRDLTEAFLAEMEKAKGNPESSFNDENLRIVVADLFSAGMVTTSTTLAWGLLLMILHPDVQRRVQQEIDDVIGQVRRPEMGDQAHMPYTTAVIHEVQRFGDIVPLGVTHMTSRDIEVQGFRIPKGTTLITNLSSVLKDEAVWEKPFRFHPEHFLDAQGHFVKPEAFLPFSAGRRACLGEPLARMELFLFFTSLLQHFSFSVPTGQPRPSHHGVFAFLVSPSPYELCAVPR

O=C(NC1CC1)c1cn(-c2cccc(-c3ccc([C@@H]4C[C@H]4C(=O)O)c(F)c3)c2)c2ncccc2c1=O
IC50 (Cytochrome P450 2D6): > 100000 nM
Activity (Hepatocyte): 23%
half-life [1]: 4.3 h
clearance [2]: 1.7 mL/min/kg
IC50 (CYP3A): > 100000 nM
IC50 (Cytochrome P450 1A2): > 100000 nM
Activity [3]: > 35%
clearance [4]: 1.3 mL/min/kg
metabolised [5]: 20%
concentration (Brain [6]): 290 nM
metabolised [7]: 2%
IC50 (Cytochrome P450 2C9 [8]): > 100000 nM
minimal effective dose (Rattus norvegicus [9]): 0.1 mg/kg
metabolised [10]: 10%
IC50 [11]: 450 nM
bioavailability [12]: 38%
IC50 [13]: 52 nM
bioavailability [14]: 100%
clearance [15]: 1 mL/min/kg
bioavailability [16]: 41%
half-life [17]: 6.6 h
metabolised [18]: 5%
concentration (Plasma [19]): 12000 nM
metabolised [20]: 30%
Ratio (Rattus norvegicus [21]): 100
clearance [22]: 3.7 mL/min/kg
half-life [23]: 6.5 h
concentration (Plasma [24]): 390 nM
MED (Rattus norvegicus [25]): 10 mg/kg
IC50 (Phosphodiesterase 4): 550 nM
half-life [26]: 3.5 h
bioavailability [27]: 77%
IC50 [28]: 0.53 nM
concentration (Brain [29]): 9.2 nM
IC50 [30]: 940 nM

Cc1noc(/C(=C/c2cccc(-c3cc(C(C)(C)S(C)(=O)=O)cc4cccnc34)c2)c2ccc(S(C)(=O)=O)cc2)n1
minimal effective dose (Rattus norvegicus [31]): 0.3 mg/kg
concentration (Brain [6]): 21 nM
Activity (Rattus norvegicus [32]): Active
IC50 [11]: 23 nM
concentration (Plasma [19]): 113 nM
concentration (Plasma [24]): 27 nM
MED (Rattus norvegicus [25]): 1 mg/kg
concentration (Brain [29]): 5.1 nM

O=C(NC1CC1)c1cn(-c2cccc(C#Cc3ccc[n+]([O-])c3)c2)c2ncccc2c1=O [MK-0873]
Ratio IC50 [33]: 37
concentration (Brain [6]): 48 nM
IC50 [11]: 64 nM
concentration (Plasma [19]): 828 nM
concentration (Plasma [24]): 258 nM
MED (Rattus norvegicus [25]): 1 mg/kg
IC50 (Cytochrome P450 2C9 [34]): 40000 nM
IC50 (Phosphodiesterase 4): 190 nM
IC50 [28]: 5.1 nM
concentration (Brain [29]): 15 nM
minimal effective dose (Rattus norvegicus [35]): 0.3 mg/kg
